Test results taken from ChEMBL document CHEMBL1152473, “Synthesis, characterization and antibacterial activity of some triazole Mannich bases carrying diphenylsulfone moieties” (2009).
Converted amounts (≈) assume the structure as drawn. The source made the active and inactive calls. The rule behind the calls is not given here.

Tests used:
Assay type in all cases: functional
Staphylococcus aureus = assay: Antibacterial activity against Staphylococcus aureus ATCC 12600 after 18 to 24 hrs by liquid broth method
In short: (§1)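 Serial two-fold dilution in liquid broth in 96-well plates. Compounds were added from DMSO stock solutions to give final levels of 1024, 512, 256, 128, 64, 32, 16, 8, 4 and 2 (unit as printed unclear). Plates were incubated at 37 °C for 18–24 h.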

Pseudomonas aeruginosa = assay: Antibacterial activity against Pseudomonas aeruginosa ATCC 9027 after 18 to 24 hrs by liquid broth method; in short: as §1
Citrobacter freundii = assay: Antibacterial activity against Citrobacter freundii ATCC 8090 after 18 to 24 hrs by liquid broth method; in short: as §1
Acinetobacter baumannii = assay: Antibacterial activity against Acinetobacter baumannii ATCC 19606 after 18 to 24 hrs by liquid broth method; details: ATCC 19606 = CIP 70.34 = JCM 6841; in short: as §1
[1] = system: Staphylococcus epidermidis; assay: Antibacterial activity against Staphylococcus epidermidis ATCC 14990 after 18 to 24 hrs by liquid broth method; in short: as §1
Enterococcus faecalis = assay: Antibacterial activity against Enterococcus faecalis ATCC 19433 after 18 to 24 hrs by liquid broth method; in short: as §1
Bacillus subtilis = assay: Antibacterial activity against Bacillus subtilis ATCC 6633 after 18 to 24 hrs by liquid broth method; in short: as §1

SMILES	MIC (Staphylococcus aureus)	MIC (Pseudomonas aeruginosa)	MIC (Citrobacter freundii)	MIC (Acinetobacter baumannii)	MIC [1]	MIC (Enterococcus faecalis)	MIC (Bacillus subtilis)
CN(C)c1ccc(/C=N/n2c(-c3ccc(S(=O)(=O)c4ccccc4)cc3)nn(CN3CCOCC3)c2=S)cc1	1020 µg/mL (≈ 1820 µM)	> 1020 µg/mL	inactive	1020 µg/mL (≈ 1820 µM)	inactive	> 1020 µg/mL	512 µg/mL (≈ 910 µM)
O=[N+]([O-])c1cccc(/C=N/n2c(-c3ccc(S(=O)(=O)c4ccccc4)cc3)n[nH]c2=S)c1	256 µg/mL (≈ 550 µM)	512 µg/mL (≈ 1100 µM)	inactive	1020 µg/mL (≈ 2200 µM)	inactive	inactive	512 µg/mL (≈ 1100 µM)
O=S(=O)(c1ccccc1)c1ccc(-c2nn(CN3CCOCC3)c(=S)n2/N=C/c2ccccc2)cc1	512 µg/mL (≈ 985 µM)	> 1020 µg/mL	> 1020 µg/mL	> 1020 µg/mL	inactive	1020 µg/mL (≈ 1970 µM)	512 µg/mL (≈ 985 µM)
O=C(N[C@H](CO)[C@H](O)c1ccc([N+](=O)[O-])cc1)C(Cl)Cl [CHLORAMPHENICOL]	64 µg/mL (≈ 198 µM)	64 µg/mL (≈ 198 µM)	128 µg/mL (≈ 396 µM)	128 µg/mL (≈ 396 µM)	64 µg/mL (≈ 198 µM)	64 µg/mL (≈ 198 µM)	64 µg/mL (≈ 198 µM)
COc1ccccc1/C=N/n1c(-c2ccc(S(=O)(=O)c3ccccc3)cc2)nn(CN2CCOCC2)c1=S	512 µg/mL (≈ 931 µM)	> 1020 µg/mL	inactive	512 µg/mL (≈ 931 µM)	inactive	> 1020 µg/mL	512 µg/mL (≈ 931 µM)
COc1ccccc1/C=N/n1c(-c2ccc(S(=O)(=O)c3ccccc3)cc2)n[nH]c1=S	128 µg/mL (≈ 284 µM)	512 µg/mL (≈ 1140 µM)	inactive	256 µg/mL (≈ 568 µM)	inactive	inactive	128 µg/mL (≈ 284 µM)
O=S(=O)(c1ccccc1)c1ccc(-c2n[nH]c(=S)n2/N=C/c2ccccc2)cc1	512 µg/mL (≈ 1220 µM)	1020 µg/mL (≈ 2440 µM)	inactive	> 1020 µg/mL	> 1020 µg/mL	inactive	inactive
O=S(=O)(c1ccc(Cl)cc1)c1ccc(-c2nn(CN3CCOCC3)c(=S)n2/N=C/c2ccccc2)cc1	1020 µg/mL (≈ 1850 µM)	1020 µg/mL (≈ 1850 µM)	inactive	1020 µg/mL (≈ 1850 µM)	inactive	512 µg/mL (≈ 924 µM)	inactive
O=[N+]([O-])c1cccc(/C=N/n2c(-c3ccc(S(=O)(=O)c4ccccc4)cc3)nn(CN3CCOCC3)c2=S)c1	512 µg/mL (≈ 907 µM)	1020 µg/mL (≈ 1810 µM)	inactive	512 µg/mL (≈ 907 µM)	inactive	1020 µg/mL (≈ 1810 µM)	1020 µg/mL (≈ 1810 µM)
CCCn1c(-c2ccc(S(=O)(=O)c3ccc(Br)cc3)cc2)nn(CN2CCOCC2)c1=S	inactive	> 1020 µg/mL	256 µg/mL (≈ 476 µM)	> 1020 µg/mL	inactive	512 µg/mL (≈ 953 µM)	> 1020 µg/mL
Nn1c(-c2ccc(S(=O)(=O)c3ccc(Cl)cc3)cc2)n[nH]c1=S	1020 µg/mL (≈ 2790 µM)	inactive	1020 µg/mL (≈ 2790 µM)	128 µg/mL (≈ 349 µM)	512 µg/mL (≈ 1400 µM)	inactive	1020 µg/mL (≈ 2790 µM)
